Data from ChEMBL document CHEMBL1143122, “Novel analogs of D-e-MAPP and B13. Part 1: synthesis and evaluation as potential anticancer agents” (Bioorg Med Chem, 2008).

Legend:
T47D = assay: Antiproliferative activity against human T47D cells after 48 hrs; type: functional
Summary of the method: (§1)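 NCI 60-cell-line screen. Lines grown in RPMI 1640 with 5% fetal bovine serum and 2 mM L-glutamine, plated at 5,000–40,000 cells/well according to doubling time, left 24 h at 37 °C in 5% CO2. Drug stocks in DMSO at 400-fold the top final concentration. Five 10-fold dilutions, 10−4 to 10−8 M, incubated 48 h. Growth read spectrophotometrically as net protein; GI50 taken as 50% reduction.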

SF-539 = assay: Antiproliferative activity against human SF539 cells after 48 hrs; type: functional; conditions: SF-539, 48 h
Summary of the method: (§2)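 NCI 60-cell screen. Cells were grown in RPMI 1640 with 5% FBS and 2 mM L-glutamine, then plated at 5,000–40,000 cells/well according to doubling time and preincubated for 24 h at 37 °C in 5% CO2. Compounds were dissolved in DMSO at 400× the top final concentration and tested at five 10-fold dilutions from 10−4 to 10−8 M for 48 h. Growth was read spectrophotometrically; GI50 is 50% net protein reduction.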

SF-268 = assay: Antiproliferative activity against human SF268 cells after 48 hrs; type: functional; conditions: SF-268, 48 h; summary of the method: as §2
MOLT-4 = assay: Antiproliferative activity against human MOLT4 cells after 48 hrs; type: functional; conditions: MOLT-4, 48 h; summary of the method: as §2
HCC 2998 = assay: Antiproliferative activity against human HCC2998 cells after 48 hrs; type: functional; conditions: HCC 2998, 48 h; summary of the method: as §2
K562 = assay: Antiproliferative activity against human K562 cells after 48 hrs; type: functional; conditions: K562, 48 h; summary of the method: as §2
[1] = Antiproliferative activity against human NCI-ADR-RES cells after 48 hrs; type: functional; summary of the method: as §2
IGROV-1 = assay: Antiproliferative activity against human IGROV1 cells after 48 hrs; type: functional; conditions: IGROV-1, 48 h; summary of the method: as §2
SN12C = assay: Antiproliferative activity against human SN12C cells after 48 hrs; type: functional; summary of the method: as §2
A498 = assay: Antiproliferative activity against human A498 cells after 48 hrs; type: functional; conditions: A498, 48 h; summary of the method: as §2
BT-549 = assay: Antiproliferative activity against human BT549 cells after 48 hrs; type: functional; conditions: BT-549, 48 h; summary of the method: as §2
OVCAR-8 = assay: Antiproliferative activity against human OVCAR8 cells after 48 hrs; type: functional; conditions: OVCAR-8, 48 h; summary of the method: as §2
SW-620 = assay: Antiproliferative activity against human SW620 cells after 48 hrs; type: functional; conditions: SW-620, 48 h; summary of the method: as §1
TK-10 = assay: Antiproliferative activity against human TK10 cells after 48 hrs; type: functional; conditions: TK-10, 48 h; summary of the method: as §1
UACC-257 = assay: Antiproliferative activity against human UACC257 cells after 48 hrs; type: functional; conditions: UACC-257, 48 h; summary of the method: as §1
[2] = Antiproliferative activity against human HL60(TB) cells after 48 hrs; type: functional, HL-60(TB); conditions: HL-60, 48 h
Summary of the method: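 NCI 60-line panel screen: cells grown in RPMI 1640 with 5% fetal bovine serum and 2 mM L-glutamine, plated at 5,000–40,000 cells/well by doubling time, and preincubated 24 h at 37 °C in 5% CO2. Drugs were solubilised in DMSO at 400-fold the final maximum and tested at five 10-fold dilutions from 10−4 to 10−8 M for 48 h. Net protein was read spectrophotometrically, and the concentration giving 50% reduction was reported as log10 GI50.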

HT-29 = assay: Antiproliferative activity against human HT29 cells after 48 hrs; type: functional; conditions: HT-29, 48 h; summary of the method: as §2
M14 = assay: Antiproliferative activity against human M14 cells after 48 hrs; type: functional; conditions: M14, 48 h; summary of the method: as §2
SK-OV-3 = assay: Antiproliferative activity against human SKOV3 cells after 48 hrs; type: functional; conditions: SK-OV-3, 48 h; summary of the method: as §2
MCF7 = assay: Drug level in human MCF7 cells at 10 uM per 10^6 cells after 0.5 hrs; type: ADME, cell-based; conditions: mcf7, 0.5 h
Summary of the method: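 MCF7 cells kept in RPMI 1640 with 10% fetal calf serum at 37 °C, 5% CO2, then treated with 10 μM analog. Intracellular analog measured over time by HPLC-MS in positive-ion MRM mode. Quantified against calibration curves made by spiking an artificial matrix with standards plus internal standard, using analyte/IS peak-area ratios and linear regression. Reported as pmol per 1×10^6 cells.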

Hs-578T = assay: Antiproliferative activity against human HS578T cells after 48 hrs; type: functional; summary of the method: as §2
HOP-62 = assay: Antiproliferative activity against human HOP62 cells after 48 hrs; type: functional; conditions: HOP-62, 48 h; summary of the method: as §2
A549 = assay: Antiproliferative activity against human A549 cells after 48 hrs; type: functional; conditions: A549, 48 h; summary of the method: as §2
NCI-H23 = assay: Antiproliferative activity against human NCI-H23 cells after 48 hrs; type: functional; conditions: NCI-H23, 48 h; summary of the method: as §2
SNB-75 = assay: Antiproliferative activity against human SNB75 cells after 48 hrs; type: functional; conditions: SNB-75, 48 h; summary of the method: as §2
[3] = read-out: Log LC50 (the source's name) (converted)

C[C@H](NC(=O)CCCCCCCCCCCCCCC[n+]1ccccc1)[C@H](O)c1ccccc1.[Br-]
GI50 (T47D): 0.933 µM
CC50 (T47D; [3]): 58.9 µM
TGI (T47D; read-out: Log TGI (converted)): 10.7 µM
GI50 (SF-539): 3.39 µM
LC50 (SF-539): 39.8 µM
TGI (SF-539; read-out: Log TGI (converted)): 14.1 µM
GI50 (SF-268): 3.24 µM
LC50 (SF-268): 43.7 µM
TGI (SF-268; read-out: Log TGI (converted)): 13.2 µM
GI50 (MOLT-4): 4.9 µM
LC50 (MOLT-4): 63.1 µM
TGI (MOLT-4; read-out: Log TGI (converted)): 18.6 µM
GI50 (HCC 2998): 1.55 µM
CC50 (HCC 2998; [3]): 30.9 µM
TGI (HCC 2998; read-out: Log TGI (converted)): 7.41 µM
GI50 (K562): 0.912 µM
LC50 (K562): 77.6 µM
TGI (K562; read-out: Log TGI (converted)): 15.8 µM
GI50 [1]: > 100 µM
LC50 [1]: > 100 µM
TGI ([1]; read-out: Log TGI (converted)): > 100 µM
GI50 (IGROV-1): 3.16 µM
LC50 (IGROV-1): 57.5 µM
TGI (IGROV-1; read-out: Log TGI (converted)): 15.8 µM
GI50 (SN12C): 3.47 µM
LC50 (50% net cell kill) (SN12C): 47.9 µM
TGI (SN12C; read-out: Log TGI (converted)): 14.8 µM
GI50 (A498): 17.8 µM
CC50 (A498; [3]): 57.5 µM
TGI (A498; read-out: Log TGI (converted)): 32.4 µM
LC50 (BT-549): 8.71 µM
TGI (BT-549; read-out: Log TGI (converted)): 0.851 µM
GI50 (OVCAR-8): 3.89 µM
CC50 (OVCAR-8; [3]): > 100 µM
TGI (OVCAR-8; read-out: Log TGI (converted)): 22.9 µM
GI50 (SW-620): 6.92 µM
LC50 (concentration killing 50% of cells) (SW-620): 45.7 µM
TGI (SW-620; read-out: Log TGI (converted)): 20 µM
GI50 (TK-10): 14.5 µM
CC50 (TK-10; [3]): 56.2 µM
TGI (TK-10; read-out: Log TGI (converted)): 28.2 µM
GI50 (UACC-257): 2.24 µM
CC50 (UACC-257; [3]): 38.9 µM
TGI (UACC-257; read-out: Log TGI (converted)): 8.32 µM
GI50 [2]: 1.48 µM
LC50 [2]: 31.6 µM
TGI ([2]; read-out: Log TGI (converted)): 4.37 µM
GI50 (HT-29): 1.32 µM
LC50 (HT-29): 34.7 µM
TGI (HT-29; read-out: Log TGI (converted)): 11.7 µM
GI50 (M14): 6.31 µM
LC50 (M14): 46.8 µM
TGI (M14; read-out: Log TGI (converted)): 19.5 µM
GI50 (SK-OV-3): 3.31 µM
CC50 (SK-OV-3; [3]): 35.5 µM
TGI (SK-OV-3; read-out: Log TGI (converted)): 12 µM
Drug uptake (MCF7): 800 pmol
GI50 (Hs-578T): 3.24 µM
LC50 (Hs-578T): > 100 µM
TGI (Hs-578T; read-out: Log TGI (converted)): 13.5 µM
GI50 (HOP-62): 7.08 µM
CC50 (HOP-62; [3]): 44.7 µM
TGI (HOP-62; read-out: Log TGI (converted)): 20.4 µM
GI50 (A549): 5.13 µM
CC50 (A549; [3]): 67.6 µM
TGI (A549; read-out: Log TGI (converted)): 21.9 µM
GI50 (NCI-H23): 2.95 µM
CC50 (NCI-H23; [3]): 49 µM
TGI (NCI-H23; read-out: Log TGI (converted)): 15.5 µM
GI50 (SNB-75): 1.7 µM
CC50 (SNB-75; [3]): 38 µM
TGI (SNB-75; read-out: Log TGI (converted)): 11.2 µM
